This is an account of results in ChEMBL document CHEMBL5696442, “Discovery of type II inhibitors of TGFβ-activated kinase 1 (TAK1) and mitogen-activated protein kinase kinase kinase kinase 2 (MAP4K2)” (J Med Chem, 2015).

The target in assay [1] is T1, Serine/threonine-protein kinase TAO1 (Homo sapiens) (UniProt Q7L7X3).
T1 sequence (whole entry): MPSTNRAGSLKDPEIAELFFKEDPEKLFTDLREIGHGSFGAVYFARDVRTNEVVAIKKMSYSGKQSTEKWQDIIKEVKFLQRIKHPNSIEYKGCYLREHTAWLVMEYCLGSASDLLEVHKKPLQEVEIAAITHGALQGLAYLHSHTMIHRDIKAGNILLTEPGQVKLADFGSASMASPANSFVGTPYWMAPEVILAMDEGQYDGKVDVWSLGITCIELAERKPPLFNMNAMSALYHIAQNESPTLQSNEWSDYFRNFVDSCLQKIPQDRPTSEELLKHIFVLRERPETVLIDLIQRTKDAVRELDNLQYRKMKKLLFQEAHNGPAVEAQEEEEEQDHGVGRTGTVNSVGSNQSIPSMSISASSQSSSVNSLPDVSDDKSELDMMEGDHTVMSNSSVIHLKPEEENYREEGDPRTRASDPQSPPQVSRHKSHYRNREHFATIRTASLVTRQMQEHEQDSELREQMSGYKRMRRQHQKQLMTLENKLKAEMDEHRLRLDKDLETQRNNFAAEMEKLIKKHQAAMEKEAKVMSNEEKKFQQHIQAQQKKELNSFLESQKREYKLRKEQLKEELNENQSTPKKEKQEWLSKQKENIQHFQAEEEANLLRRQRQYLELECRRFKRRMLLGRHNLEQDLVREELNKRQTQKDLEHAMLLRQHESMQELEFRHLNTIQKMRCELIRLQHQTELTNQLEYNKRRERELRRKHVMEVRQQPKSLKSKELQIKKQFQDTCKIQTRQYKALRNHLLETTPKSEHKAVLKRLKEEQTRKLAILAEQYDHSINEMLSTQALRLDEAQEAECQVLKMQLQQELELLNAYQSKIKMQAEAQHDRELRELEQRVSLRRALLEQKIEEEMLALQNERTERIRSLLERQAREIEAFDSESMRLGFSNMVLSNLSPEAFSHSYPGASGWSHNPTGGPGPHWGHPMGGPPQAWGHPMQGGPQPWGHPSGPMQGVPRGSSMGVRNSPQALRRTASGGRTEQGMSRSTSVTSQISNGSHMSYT
The assay can be described thus: Inhibition of TAO1 Lys2 labeling site in human A-375 cells at 0.5 uM by KiNativ Profiling analysis relative to control. The format is cell-based.

The target in assay [2] is Proto-oncogene tyrosine-protein kinase Src (Homo sapiens, UniProt P12931). The assay can be described thus: Inhibition of SRC ACT labeling site in human A-375 cells at 5 uM by KiNativ Profiling analysis relative to control. The format is cell-based.
Proto-oncogene tyrosine-protein kinase Src, sequence (P12931 2-536 limits assumed): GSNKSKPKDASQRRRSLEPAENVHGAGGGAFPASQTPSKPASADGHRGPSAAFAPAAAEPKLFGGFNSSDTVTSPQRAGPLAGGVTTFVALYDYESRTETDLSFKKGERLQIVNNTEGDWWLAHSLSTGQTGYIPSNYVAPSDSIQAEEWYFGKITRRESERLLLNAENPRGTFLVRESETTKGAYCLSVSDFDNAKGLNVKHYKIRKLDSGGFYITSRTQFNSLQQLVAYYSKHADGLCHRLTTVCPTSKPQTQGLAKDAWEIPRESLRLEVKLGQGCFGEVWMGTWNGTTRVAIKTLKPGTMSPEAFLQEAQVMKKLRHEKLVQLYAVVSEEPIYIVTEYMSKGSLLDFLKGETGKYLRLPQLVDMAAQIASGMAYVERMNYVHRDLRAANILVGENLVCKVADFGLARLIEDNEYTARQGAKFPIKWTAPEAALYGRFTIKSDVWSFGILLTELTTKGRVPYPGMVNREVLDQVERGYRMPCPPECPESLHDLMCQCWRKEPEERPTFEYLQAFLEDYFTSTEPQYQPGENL
Assay [3] concerns the target T2, Phosphatidylinositol 5-phosphate 4-kinase type-2 gamma (Homo sapiens) (UniProt Q8TBX8).
T2 sequence (whole entry): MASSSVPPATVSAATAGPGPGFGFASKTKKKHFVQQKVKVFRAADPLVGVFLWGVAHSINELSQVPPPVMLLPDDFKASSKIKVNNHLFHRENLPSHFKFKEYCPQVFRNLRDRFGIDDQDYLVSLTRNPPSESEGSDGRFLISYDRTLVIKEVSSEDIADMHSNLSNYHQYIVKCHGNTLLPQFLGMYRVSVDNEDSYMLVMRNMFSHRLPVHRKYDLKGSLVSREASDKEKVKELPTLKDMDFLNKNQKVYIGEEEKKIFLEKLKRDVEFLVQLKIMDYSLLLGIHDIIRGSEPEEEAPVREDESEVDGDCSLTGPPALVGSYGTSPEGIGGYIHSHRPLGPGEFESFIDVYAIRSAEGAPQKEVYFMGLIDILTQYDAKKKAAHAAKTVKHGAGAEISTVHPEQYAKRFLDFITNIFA
Briefly: Inhibition of PIP4K2C ATP labeling site harbouring VKELPTLKDMDFLNK in human A-375 cells at 0.5 uM by KiNativ Profiling analysis relative to control. The format is cell-based. In short, it runs like this: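 Live A375 melanoma cells were treated with compound at 5 or 0.5 μM, then lysed. Lysates were labeled with a lysine-reactive ATP or ADP-biotin probe. Read-out was the compound's protection of kinase labeling sites from probe labeling (KiNativ).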

Assay [4] concerns the target T3, Serine/threonine-protein kinase TAO3 (Homo sapiens) (UniProt Q9H2K8).
T3 sequence (whole entry): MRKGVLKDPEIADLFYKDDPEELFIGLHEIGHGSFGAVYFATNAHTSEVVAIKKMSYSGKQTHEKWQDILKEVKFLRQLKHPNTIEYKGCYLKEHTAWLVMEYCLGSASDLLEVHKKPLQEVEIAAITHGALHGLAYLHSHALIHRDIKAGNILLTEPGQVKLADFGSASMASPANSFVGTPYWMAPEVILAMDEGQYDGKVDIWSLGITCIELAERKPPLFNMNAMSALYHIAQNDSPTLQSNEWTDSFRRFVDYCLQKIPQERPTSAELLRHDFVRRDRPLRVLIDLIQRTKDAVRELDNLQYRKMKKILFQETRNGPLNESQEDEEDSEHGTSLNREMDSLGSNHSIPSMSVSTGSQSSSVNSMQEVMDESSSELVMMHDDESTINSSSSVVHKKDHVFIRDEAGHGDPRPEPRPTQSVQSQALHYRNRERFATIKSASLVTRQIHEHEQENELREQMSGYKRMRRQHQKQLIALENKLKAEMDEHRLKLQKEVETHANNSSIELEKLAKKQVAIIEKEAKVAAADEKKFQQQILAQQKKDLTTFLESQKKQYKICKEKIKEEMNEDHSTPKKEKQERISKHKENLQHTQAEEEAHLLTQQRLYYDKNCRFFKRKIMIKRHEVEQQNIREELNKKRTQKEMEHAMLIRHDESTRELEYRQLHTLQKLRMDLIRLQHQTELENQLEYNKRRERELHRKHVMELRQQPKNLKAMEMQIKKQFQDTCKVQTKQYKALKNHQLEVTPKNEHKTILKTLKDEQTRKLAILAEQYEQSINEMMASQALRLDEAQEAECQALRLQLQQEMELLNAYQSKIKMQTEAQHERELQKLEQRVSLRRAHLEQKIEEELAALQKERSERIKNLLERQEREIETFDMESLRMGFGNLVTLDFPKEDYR
The assay can be described thus: Inhibition of TAO3 Lys2 labeling site in human A-375 cells at 0.5 uM by KiNativ Profiling analysis relative to control. The format is cell-based.

Assay [5] has as its target Protein kinase C alpha type (Homo sapiens) (UniProt P17252). Briefly: Inhibition of PKCa Lys2 labeling site in human A-375 cells at 5 uM by KiNativ Profiling analysis relative to control. The assay is classed as cell-based.
Assay [6] addresses Interleukin-1 receptor-associated kinase 1 (Homo sapiens) (UniProt P51617). The assay can be described thus: Inhibition of IRAK1 Lys2 labeling site in human A-375 cells at 0.05 uM by KiNativ Profiling analysis relative to control. The format is cell-based.
For assay [7], the target named is Mitogen-activated protein kinase kinase kinase 20 (Homo sapiens, UniProt Q9NYL2). Briefly: Inhibition of ZAK (unknown origin) Lys1 labeling site by KiNativ Profiling analysis.
Mitogen-activated protein kinase kinase kinase 20, sequence (Q9NYL2 whole entry): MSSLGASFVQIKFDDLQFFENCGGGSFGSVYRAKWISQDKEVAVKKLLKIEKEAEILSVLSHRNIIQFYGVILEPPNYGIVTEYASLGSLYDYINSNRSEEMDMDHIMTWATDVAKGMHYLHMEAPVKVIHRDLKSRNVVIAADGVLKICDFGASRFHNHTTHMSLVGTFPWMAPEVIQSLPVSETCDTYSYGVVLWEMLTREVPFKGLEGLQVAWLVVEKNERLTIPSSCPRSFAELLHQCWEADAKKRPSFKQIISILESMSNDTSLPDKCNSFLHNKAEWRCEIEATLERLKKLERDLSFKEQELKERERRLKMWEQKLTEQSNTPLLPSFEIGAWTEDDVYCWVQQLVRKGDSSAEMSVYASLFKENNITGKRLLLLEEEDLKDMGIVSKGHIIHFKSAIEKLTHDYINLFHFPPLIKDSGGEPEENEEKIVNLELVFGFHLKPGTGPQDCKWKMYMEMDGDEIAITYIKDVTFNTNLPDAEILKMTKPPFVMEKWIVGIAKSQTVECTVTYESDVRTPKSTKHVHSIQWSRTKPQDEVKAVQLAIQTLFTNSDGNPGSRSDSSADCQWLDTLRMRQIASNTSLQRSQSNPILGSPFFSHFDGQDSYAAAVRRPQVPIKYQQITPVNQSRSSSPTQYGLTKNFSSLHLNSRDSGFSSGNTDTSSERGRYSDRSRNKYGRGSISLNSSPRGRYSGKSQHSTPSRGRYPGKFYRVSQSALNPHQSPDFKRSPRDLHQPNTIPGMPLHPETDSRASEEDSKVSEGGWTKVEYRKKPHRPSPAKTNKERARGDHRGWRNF

Interleukin-1 receptor-associated kinase 1 (Homo sapiens), sequence (P51617 whole entry, looked up): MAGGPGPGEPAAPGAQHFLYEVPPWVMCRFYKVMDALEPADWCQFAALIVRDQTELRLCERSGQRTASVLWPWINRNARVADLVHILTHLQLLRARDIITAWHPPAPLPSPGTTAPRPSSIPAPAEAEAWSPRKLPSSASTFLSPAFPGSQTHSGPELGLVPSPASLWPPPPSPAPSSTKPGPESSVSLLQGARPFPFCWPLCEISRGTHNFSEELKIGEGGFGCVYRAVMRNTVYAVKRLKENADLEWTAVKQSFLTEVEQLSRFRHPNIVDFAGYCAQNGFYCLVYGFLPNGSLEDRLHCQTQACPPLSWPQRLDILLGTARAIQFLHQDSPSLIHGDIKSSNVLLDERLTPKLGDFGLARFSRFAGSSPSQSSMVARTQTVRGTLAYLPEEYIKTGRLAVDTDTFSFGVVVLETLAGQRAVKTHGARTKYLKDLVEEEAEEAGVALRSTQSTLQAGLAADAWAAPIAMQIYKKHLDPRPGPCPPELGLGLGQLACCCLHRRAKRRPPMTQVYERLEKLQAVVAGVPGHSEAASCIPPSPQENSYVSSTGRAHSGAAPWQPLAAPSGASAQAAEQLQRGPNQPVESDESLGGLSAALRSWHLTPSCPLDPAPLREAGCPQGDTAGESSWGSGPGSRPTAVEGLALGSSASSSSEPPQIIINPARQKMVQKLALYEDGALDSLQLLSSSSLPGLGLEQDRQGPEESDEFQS

By inhibition is commonly meant the change of the read-out against control, counted positive when it falls. One may read the IC50 as the concentration that gives 50% inhibition. Take `CCN1CCN(Cc2ccc(NC(=O)c3ccc(C)c(/C=C/c4cnc5[nH]ccc5c4OC)c3)cc2C(F)(F)F)CC1`: the inhibition is 6.6% in assay [1]; greater than 99% in assay [2]; -5.8% in assay [3]; 6.6% in assay [4]; 50.2% in assay [5]; -9.4% in assay [6]. In assay [7], the IC50 is 469 nM.

For `CCN1CCN(Cc2ccc(NC(=O)c3ccc(C)c(Oc4ccnc5[nH]ccc45)c3)cc2C(F)(F)F)CC1`, the inhibition was -5.6% in assay [1]; 89.6% in assay [2]; 3.2% in assay [3]; -5.6% in assay [4]; 51% in assay [5]; 14.2% in assay [6]. Further, in assay [7], the IC50 was determined as 698 nM.
